{"source": "ChEMBL document CHEMBL1671716", "about": "“Antimicrobial susceptibility patterns for recent clinical isolates of anaerobic bacteria in South Korea” (2010)", "key": {"Prevotella intermedia": {"tested_on": "Prevotella intermedia", "test": "Antimicrobial activity against Prevotella intermedia after 48 hrs by agar dilution method in presence of 4 ug/ml beta-lactamase inhibitor Tazobactam", "format": "functional", "method_in_brief": "(§1)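 CLSI agar dilution (M11-A7); inoculum 10^5 CFU applied by replicator; plates incubated anaerobically 48 h at 37°C. For piperacillin-tazobactam, tazobactam held constant at 4 μg/ml.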"}, "Finegoldia magna": {"tested_on": "Finegoldia magna", "test": "Antimicrobial activity against Finegoldia magna assessed as percent susceptible isolates after 48 hrs by agar dilution method in presence of 4 ug/ml beta-lactamase inhibitor Tazobactam", "format": "functional", "method_in_brief": "as §1"}, "[1]": {"tested_on": "Bifidobacterium adolescentis", "test": "Antimicrobial activity against Bifidobacterium adolescentis after 48 hrs by agar dilution method in presence of 4 ug/ml beta-lactamase inhibitor Tazobactam", "format": "functional", "method_in_brief": "(§2)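 MICs by CLSI agar dilution for piperacillin combined with tazobactam, with tazobactam held constant at 4 μg/ml. Clinical anaerobe isolates inoculated at 10^5 CFU by Steers replicator. Plates kept in an anaerobic chamber at 37°C for 48 h.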"}, "[2]": {"tested_on": "Peptostreptococcus anaerobius", "test": "Antimicrobial activity against Peptostreptococcus anaerobius after 48 hrs by agar dilution method in presence of 4 ug/ml beta-lactamase inhibitor Tazobactam", "format": "functional", "method_in_brief": "as §1"}, "Parvimonas micra [3]": {"tested_on": "Parvimonas micra", "test": "Antimicrobial activity against Peptostreptococcus micros after 48 hrs by agar dilution method in presence of 4 ug/ml beta-lactamase inhibitor Tazobactam", "format": "functional", "method_in_brief": "as §1"}, "Bacteroides fragilis": {"tested_on": "Bacteroides fragilis", "test": "Antimicrobial activity against Bacteroides fragilis assessed as percent resistant isolates after 48 hrs by agar dilution method in presence of 4 ug/ml beta-lactamase inhibitor Tazobactam", "format": "functional", "method_in_brief": "(§3)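 CLSI agar dilution on recent Korean clinical anaerobe isolates. Inoculum 10^5 CFU per spot by replicator. Plates incubated in an anaerobic chamber at 37°C for 48 h. For piperacillin plus tazobactam, tazobactam was held constant at 4 μg/ml. Resistance and susceptibility rates derived from MICs.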"}, "[4]": {"tested_on": "Peptoniphilus asaccharolyticus", "test": "Antimicrobial activity against Peptoniphilus asaccharolyticus after 48 hrs by agar dilution method in presence of 4 ug/ml beta-lactamase inhibitor Tazobactam", "format": "functional", "method_in_brief": "as §1"}, "Bacteroides ovatus": {"tested_on": "Bacteroides ovatus", "test": "Antimicrobial activity against Bacteroides ovatus assessed as percent susceptible isolates after 48 hrs by agar dilution method in presence of 4 ug/ml beta-lactamase inhibitor Tazobactam", "format": "functional"}, "Hoylesella oralis": {"tested_on": "Hoylesella oralis", "test": "Antimicrobial activity against Prevotella oralis assessed as percent susceptible isolates after 48 hrs by agar dilution method in presence of 4 ug/ml beta-lactamase inhibitor Tazobactam", "format": "functional"}, "Anaerococcus prevotii": {"tested_on": "Anaerococcus prevotii", "test": "Antimicrobial activity against Anaerococcus prevotii assessed as percent susceptible isolates after 48 hrs by agar dilution method in presence of 4 ug/ml beta-lactamase inhibitor Tazobactam", "format": "functional"}, "Clostridioides difficile [5]": {"tested_on": "Clostridioides difficile", "test": "Antimicrobial activity against Clostridium difficile assessed as percent susceptible isolates after 48 hrs by agar dilution method in presence of 4 ug/ml beta-lactamase inhibitor Tazobactam", "format": "functional", "method_in_brief": "as §1"}, "Clostridium perfringens [6]": {"tested_on": "Clostridium perfringens", "test": "Antimicrobial activity against Clostridium perfringens after 48 hrs by agar dilution method in presence of 4 ug/ml beta-lactamase inhibitor Tazobactam", "format": "functional", "method_in_brief": "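Agar dilution per CLSI on Korean clinical C. perfringens isolates. Tazobactam at a fixed 4 μg/ml with piperacillin. 10^5 CFU spotted by replicator, then 48 h at 37°C in an anaerobic chamber. MIC read.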"}, "Schaalia odontolytica [7]": {"tested_on": "Schaalia odontolytica", "test": "Antimicrobial activity against Actinomyces odontolyticus assessed as percent resistant isolates after 48 hrs by agar dilution method in presence of 4 ug/ml beta-lactamase inhibitor Tazobactam", "format": "functional", "method_in_brief": "as §3"}, "Eubacterium sp.": {"tested_on": "Eubacterium sp.", "test": "Antimicrobial activity against Eubacterium sp. assessed as percent resistant isolates after 48 hrs by agar dilution method in presence of 4 ug/ml beta-lactamase inhibitor Tazobactam", "format": "functional", "method_in_brief": "as §3"}, "Bifidobacterium sp. [8]": {"tested_on": "Bifidobacterium sp.", "test": "Antimicrobial activity against Bifidobacterium sp. after 48 hrs by agar dilution method in presence of 4 ug/ml beta-lactamase inhibitor Tazobactam", "format": "functional", "method_in_brief": "as §2"}, "Bifidobacterium sp. [9]": {"tested_on": "Bifidobacterium sp.", "test": "Antimicrobial activity against Bifidobacterium sp. assessed as percent resistant isolates after 48 hrs by agar dilution method in presence of 4 ug/ml beta-lactamase inhibitor Tazobactam", "format": "functional", "method_in_brief": "as §3"}, "Clostridioides difficile [10]": {"tested_on": "Clostridioides difficile", "test": "Antimicrobial activity against Clostridium difficile assessed as percent resistant isolates after 48 hrs by agar dilution method in presence of 4 ug/ml beta-lactamase inhibitor Tazobactam", "format": "functional", "method_in_brief": "as §3"}, "Actinomyces naeslundii": {"tested_on": "Actinomyces naeslundii", "test": "Antimicrobial activity against Actinomyces naeslundii assessed as percent resistant isolates after 48 hrs by agar dilution method in presence of 4 ug/ml beta-lactamase inhibitor Tazobactam", "format": "functional", "method_in_brief": "as §3"}, "Prevotella buccae [11]": {"tested_on": "Prevotella buccae", "test": "Antimicrobial activity against Prevotella buccae assessed as percent susceptible isolates after 48 hrs by agar dilution method in presence of 4 ug/ml beta-lactamase inhibitor Tazobactam", "format": "functional, Segatella buccae", "method_in_brief": "as §1"}, "Clostridium perfringens [12]": {"tested_on": "Clostridium perfringens", "test": "Antimicrobial activity against Clostridium perfringens assessed as percent susceptible isolates after 48 hrs by agar dilution method in presence of 4 ug/ml beta-lactamase inhibitor Tazobactam", "format": "functional", "method_in_brief": "as §3"}, "Schaalia meyeri": {"tested_on": "Schaalia meyeri", "test": "Antimicrobial activity against Actinomyces meyeri after 48 hrs by agar dilution method in presence of 4 ug/ml beta-lactamase inhibitor Tazobactam", "format": "functional", "method_in_brief": "as §2"}, "Prevotella buccae [13]": {"tested_on": "Prevotella buccae", "test": "Antimicrobial activity against Prevotella buccae after 48 hrs by agar dilution method in presence of 4 ug/ml beta-lactamase inhibitor Tazobactam", "format": "functional", "conditions": "Segatella buccae", "method_in_brief": "as §1"}, "[14]": {"tested_on": "Parabacteroides distasonis", "test": "Antimicrobial activity against Bacteroides distasonis after 48 hrs by agar dilution method in presence of 4 ug/ml beta-lactamase inhibitor Tazobactam", "format": "functional", "method_in_brief": "as §2"}, "Fusobacterium necrogenes": {"tested_on": "Fusobacterium necrogenes", "test": "Antimicrobial activity against Fusobacterium necrogenes after 48 hrs by agar dilution method in presence of 4 ug/ml beta-lactamase inhibitor Tazobactam", "format": "functional", "method_in_brief": "as §1"}, "[15]": {"tested_on": "Bacteroides thetaiotaomicron", "test": "Antimicrobial activity against Bacteroides thetaiotaomicron assessed as percent susceptible isolates after 48 hrs by agar dilution method in presence of 4 ug/ml beta-lactamase inhibitor Tazobactam", "format": "functional"}, "Parvimonas micra [16]": {"tested_on": "Parvimonas micra", "test": "Antimicrobial activity against Peptostreptococcus micros assessed as percent susceptible isolates after 48 hrs by agar dilution method in presence of 4 ug/ml beta-lactamase inhibitor Tazobactam", "format": "functional", "method_in_brief": "as §1"}, "Prevotella buccae [17]": {"tested_on": "Prevotella buccae", "test": "Antimicrobial activity against Prevotella buccae assessed as percent resistant isolates after 48 hrs by agar dilution method in presence of 4 ug/ml beta-lactamase inhibitor Tazobactam", "format": "functional, Segatella buccae", "method_in_brief": "as §3"}, "Schaalia odontolytica [18]": {"tested_on": "Schaalia odontolytica", "test": "Antimicrobial activity against Actinomyces odontolyticus after 48 hrs by agar dilution method in presence of 4 ug/ml beta-lactamase inhibitor Tazobactam", "format": "functional", "method_in_brief": "as §2"}, "Prevotella bivia": {"tested_on": "Prevotella bivia", "test": "Antimicrobial activity against Prevotella bivia after 48 hrs by agar dilution method in presence of 4 ug/ml beta-lactamase inhibitor Tazobactam", "format": "functional", "method_in_brief": "as §1"}, "Fusobacterium mortiferum": {"tested_on": "Fusobacterium mortiferum", "test": "Antimicrobial activity against Fusobacterium mortiferum after 48 hrs by agar dilution method in presence of 4 ug/ml beta-lactamase inhibitor Tazobactam", "format": "functional", "method_in_brief": "as §1"}, "Bacteroides caccae": {"tested_on": "Bacteroides caccae", "test": "Antimicrobial activity against Bacteroides caccae assessed as percent resistant isolates after 48 hrs by agar dilution method in presence of 4 ug/ml beta-lactamase inhibitor Tazobactam", "format": "functional", "method_in_brief": "as §3"}, "Phocaeicola vulgatus": {"tested_on": "Phocaeicola vulgatus", "test": "Antimicrobial activity against Bacteroides vulgatus assessed as percent susceptible isolates after 48 hrs by agar dilution method in presence of 4 ug/ml beta-lactamase inhibitor Tazobactam", "format": "functional"}, "[19]": {"tested_on": "Peptostreptococcus anaerobius", "test": "Antimicrobial activity against Peptostreptococcus anaerobius assessed as percent susceptible isolates after 48 hrs by agar dilution method in presence of 4 ug/ml beta-lactamase inhibitor Tazobactam", "format": "functional", "method_in_brief": "as §1"}}}
{"smiles": "CCN1CCN(C(=O)N[C@@H](C(=O)N[C@@H]2C(=O)N3[C@@H]2SC(C)(C)[C@@H]3C(=O)O)c2ccccc2)C(=O)C1=O", "note": "[PIPERACILLIN]", "values": [{"measurement": "MIC50", "setting": "Prevotella intermedia", "value": "≤ 0.03", "unit": "µg/mL"}, {"measurement": "MIC90", "setting": "Prevotella intermedia", "value": "≤ 0.03", "unit": "µg/mL"}, {"measurement": "Activity", "setting": "Finegoldia magna", "value": 100, "unit": "%"}, {"measurement": "MIC50", "setting": "[1]", "value": 0.5, "unit": "µg/mL"}, {"measurement": "MIC90", "setting": "[1]", "value": 8, "unit": "µg/mL"}, {"measurement": "MIC50", "setting": "[2]", "value": 0.25, "unit": "µg/mL"}, {"measurement": "MIC90", "setting": "[2]", "value": 16, "unit": "µg/mL"}, {"measurement": "MIC50", "setting": "Parvimonas micra [3]", "value": 0.25, "unit": "µg/mL"}, {"measurement": "MIC90", "setting": "Parvimonas micra [3]", "value": 16, "unit": "µg/mL"}, {"measurement": "Activity", "setting": "Bacteroides fragilis", "value": 2, "unit": "%"}, {"measurement": "MIC50", "setting": "[4]", "value": "≤ 0.03", "unit": "µg/mL"}, {"measurement": "MIC90", "setting": "[4]", "value": 0.06, "unit": "µg/mL"}, {"measurement": "Activity", "setting": "Bacteroides ovatus", "value": 89, "unit": "%"}, {"measurement": "Activity", "setting": "Hoylesella oralis", "value": 100, "unit": "%"}, {"measurement": "Activity", "setting": "Anaerococcus prevotii", "value": 100, "unit": "%"}, {"measurement": "Activity", "setting": "Clostridioides difficile [5]", "value": 100, "unit": "%"}, {"measurement": "MIC50", "setting": "Clostridium perfringens [6]", "value": 0.25, "unit": "µg/mL"}, {"measurement": "MIC90", "setting": "Clostridium perfringens [6]", "value": 0.5, "unit": "µg/mL"}, {"measurement": "Activity", "setting": "Schaalia odontolytica [7]", "value": 0, "unit": "%"}, {"measurement": "Activity", "setting": "Eubacterium sp.", "value": 0, "unit": "%"}, {"measurement": "MIC50", "setting": "Bifidobacterium sp. [8]", "value": 0.5, "unit": "µg/mL"}, {"measurement": "MIC90", "setting": "Bifidobacterium sp. [8]", "value": 8, "unit": "µg/mL"}, {"measurement": "Activity", "setting": "Bifidobacterium sp. [9]", "value": 0, "unit": "%"}, {"measurement": "Activity", "setting": "Clostridioides difficile [10]", "value": 0, "unit": "%"}, {"measurement": "Activity", "setting": "Actinomyces naeslundii", "value": 0, "unit": "%"}, {"measurement": "Activity", "setting": "Prevotella buccae [11]", "value": 100, "unit": "%"}, {"measurement": "Activity", "setting": "Clostridium perfringens [12]", "value": 100, "unit": "%"}, {"measurement": "MIC50", "setting": "Schaalia meyeri", "value": 0.5, "unit": "µg/mL"}, {"measurement": "MIC90", "setting": "Schaalia meyeri", "value": 8, "unit": "µg/mL"}, {"measurement": "MIC50", "setting": "Prevotella buccae [13]", "value": "≤ 0.03", "unit": "µg/mL"}, {"measurement": "MIC90", "setting": "Prevotella buccae [13]", "value": 4, "unit": "µg/mL"}, {"measurement": "MIC50", "setting": "[14]", "value": 8, "unit": "µg/mL"}, {"measurement": "MIC90", "setting": "[14]", "value": 64, "unit": "µg/mL"}, {"measurement": "MIC", "setting": "Fusobacterium necrogenes", "value": 0.03, "unit": "µg/mL"}, {"measurement": "Activity", "setting": "[15]", "value": 89, "unit": "%"}, {"measurement": "Activity", "setting": "Parvimonas micra [16]", "value": 0, "unit": "%"}, {"measurement": "Activity", "setting": "Prevotella buccae [17]", "value": 0, "unit": "%"}, {"measurement": "MIC50", "setting": "Schaalia odontolytica [18]", "value": 0.5, "unit": "µg/mL"}, {"measurement": "MIC90", "setting": "Schaalia odontolytica [18]", "value": 8, "unit": "µg/mL"}, {"measurement": "MIC50", "setting": "Prevotella bivia", "value": "≤ 0.03", "unit": "µg/mL"}, {"measurement": "MIC90", "setting": "Prevotella bivia", "value": 4, "unit": "µg/mL"}, {"measurement": "MIC", "setting": "Fusobacterium mortiferum", "value": 0.03, "unit": "µg/mL"}, {"measurement": "Activity", "setting": "Bacteroides caccae", "value": 7, "unit": "%"}, {"measurement": "Activity", "setting": "Phocaeicola vulgatus", "value": 89, "unit": "%"}, {"measurement": "Activity", "setting": "[19]", "value": 100, "unit": "%"}]}
